ChEMBL document CHEMBL4130598, “Discovery of New Sulfonamide Carbonic Anhydrase IX Inhibitors Incorporating Nitrogenous Bases” (ACS Med Chem Lett, 2017)
Calls of active or inactive are those of the source. The calls are words filed in the database; no cut-off is given here.

Assays:
Carbonic anhydrase 9 = Carbonic anhydrase 9 (Homo sapiens, UniProt Q16790); experiment: Inhibition of human carbonic anhydrase 9 incubated for 15 mins by stopped flow CO2 hydrase assay
HT-29 [1] = experiment: Cytotoxicity in human HT-29 cells assessed as reduction in cell viability at 30 to 300 uM incubated for 16 hrs under hypoxic conditions by MTT assay
HT-29 [2] = experiment: Cytotoxicity in human HT-29 cells assessed as reduction in cell viability at 30 to 300 uM incubated for 16 hrs under normoxic conditions by MTT assay; format: functional, cell-based
Summary of the method: (§1)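 HT-29 human colon cancer cells seeded at 1 × 10^4 per well and exposed to 30−300 μM for 16 or 48 h, under normoxia (20% O2) or hypoxia (0.1% O2). Viability is given relative to untreated control set at 100%, as mean ± SEM of three experiments, with significance tested against 0 μM.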

HT-29 [3] = experiment: Cytotoxicity in human HT-29 cells assessed as cell mortality at 30 to 300 uM incubated for 16 hrs under normoxic conditions by MTT assay; format: functional
HT-29 [4] = experiment: Cytotoxicity in human HT-29 cells assessed as reduction in cell viability at 30 to 300 uM incubated for 48 hrs under hypoxic conditions by MTT assay; format: functional; summary of the method: as §1
Carbonic anhydrase 1 = Carbonic anhydrase 1 (Homo sapiens, UniProt P00915); experiment: Inhibition of human carbonic anhydrase 1 incubated for 15 mins by stopped flow CO2 hydrase assay
Sequence of Carbonic anhydrase 1 (P00915 whole entry): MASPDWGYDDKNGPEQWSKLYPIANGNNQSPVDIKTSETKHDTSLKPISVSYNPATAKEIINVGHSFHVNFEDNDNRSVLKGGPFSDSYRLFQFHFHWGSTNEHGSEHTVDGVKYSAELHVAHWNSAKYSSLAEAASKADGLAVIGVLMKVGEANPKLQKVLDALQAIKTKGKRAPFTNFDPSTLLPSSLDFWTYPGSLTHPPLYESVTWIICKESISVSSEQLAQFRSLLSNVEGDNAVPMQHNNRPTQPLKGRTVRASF

Ki (Carbonic anhydrase 9) | SMILES | other results
0.0048 µM | NS(=O)(=O)c1ccc(-n2cc(Cn3ccc(=O)[nH]c3=O)nn2)cc1 | 
0.0019 µM | Nc1ncnc2c1ncn2Cc1cn(-c2ccc(S(N)(=O)=O)cc2)nn1 | 
0.0452 µM | Nc1ncnc2c1ncn2CC(=O)NCc1ccc(S(N)(=O)=O)cc1 | 
0.166 µM | CN(C)/C=N/c1ncnc2c1ncn2CC(=O)NCc1ccc(S(N)(=O)=O)cc1 | 
0.04 µM | CN(C)/C=N/c1ncnc2c1ncn2CC(=O)Nc1ccc(S(N)(=O)=O)cc1 | 
0.439 µM | NS(=O)(=O)c1ccc(O)c(NC(=O)Cn2ccc(=O)[nH]c2=O)c1 | 
0.113 µM | CN(C)/C=N/c1ncnc2c1ncn2CC(=O)NCCc1ccc(S(N)(=O)=O)cc1 | 
0.46 µM | NS(=O)(=O)c1cccc(-n2cc(Cn3ccc(=O)[nH]c3=O)nn2)c1 | 
0.428 µM | Nc1ncnc2c1ncn2CC(=O)Nc1cccc(S(N)(=O)=O)c1 | Ki (Carbonic anhydrase 1): > 10 µM
3.12 µM | NS(=O)(=O)c1cccc(NC(=O)Cn2ccc(=O)[nH]c2=O)c1 | 
1.31 µM | Nc1ncnc2c1ncn2Cc1cn(-c2cccc(S(N)(=O)=O)c2)nn1 | Ki (Carbonic anhydrase 1): > 10 µM
0.405 µM | NS(=O)(=O)c1ccc(CNC(=O)Cn2ccc(=O)[nH]c2=O)cc1 | 
0.0257 µM | NS(=O)(=O)c1ccc(NC(=O)Cn2ccc(=O)[nH]c2=O)cc1 | Activity (HT-29 [1]): inactive; Activity (HT-29 [2]): Active; Activity (HT-29 [4]): 25 - 30%
0.046 µM | NS(=O)(=O)c1ccc(CCNC(=O)Cn2ccc(=O)[nH]c2=O)cc1 | 
2.81 µM | CN(C)/C=N/c1ncnc2c1ncn2CC(=O)Nc1cccc(S(N)(=O)=O)c1 | Ki (Carbonic anhydrase 1): > 10 µM

SMILES | Ki (Carbonic anhydrase 9) | other results
Nc1ncnc2c1ncn2CC(=O)Nc1ccc(S(N)(=O)=O)cc1 | 0.0169 µM | Activity (HT-29 [1]): Active; Activity (HT-29 [2]): Active; Activity (HT-29 [3]): 10 - 15%; Activity (HT-29 [4]): 25 - 30%
Nc1ncnc2c1ncn2CCOc1ccc(S(N)(=O)=O)cc1 | 0.0299 µM | Activity (HT-29 [1]): inactive; Activity (HT-29 [2]): Active; Activity (HT-29 [3]): 10 - 15%; Activity (HT-29 [4]): 25 - 30%
Nc1ncnc2c1ncn2CC(=O)NCCc1ccc(S(N)(=O)=O)cc1 | 0.0114 µM | Activity (HT-29 [1]): inactive; Activity (HT-29 [3]): 10 - 15%
